For series [1], the target named is T1, Free fatty acid receptor 1 (Homo sapiens, UniProt O14842). Briefly: Agonist activity at human GPR40 expressed in CHOA12 cells assessed as induction of Ca2+ mobilization at 8.3 uM by FLIPR assay relative to compound 2. The series is classed as functional, cell-based.
The target in series [2] is T1, Free fatty acid receptor 1. Briefly: Agonist activity at human GPR40 expressed in CHOA12 cells assessed as induction of Ca2+ mobilization by FLIPR assay. It is filed as functional, cell-based.
A short description of series [3]: Half life in human liver microsomes at 1 to 3 uM incubated for 20 mins in presence NADPH measured up to 90 mins by LC/MS/MS analysis. The settings on record: liver microsomes. It is filed as ADME, microsome.
The nature of series [4]: Clearance in cynomolgus monkey at 0.5 mg/kg, iv administered as single dose measured up to 24 hrs post dose by LC-MS/MS analysis. The series is classed as ADME, organism-based, Macaca fascicularis. The settings on record: in vivo.
Series [5] can be described thus: Half life in rat liver microsomes at 1 to 3 uM incubated for 20 mins in presence NADPH measured up to 90 mins by LC/MS/MS analysis. It is filed as ADME, microsome. Particulars: liver microsomes.
Series [6] can be described thus: Stability in human liver microsomes assessed as parent compound remaining at 1 to 3 uM incubated for 20 mins in presence NADPH measured up to 90 mins by LC/MS/MS analysis. It is filed as ADME, microsome. The settings on record: liver microsomes, read-out: Stability. The essentials:
(§1)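 Human or rat liver microsomal incubations. The read-outs were % parent remaining, % D-ring dealkylation metabolites, % GSH adducts, and half-life (min). The metabolites followed were CYP450-mediated oxidative de-alkylation products (phenols) and GSH conjugates.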

A short description of series [7]: Half life in cynomolgus monkey at 0.5 mg/kg, iv administered as single dose measured up to 24 hrs post dose by LC-MS/MS analysis. It is filed as ADME, organism-based, Macaca fascicularis. Particulars: in vivo.
The nature of series [8]: Clearance in Sprague-Dawley rat at 1 mg/kg, iv administered as single dose measured up to 24 hrs post dose by LC-MS/MS analysis. It is filed as ADME, organism-based. Particulars: in vivo.
Series [9] is described as follows: Clearance in Beagle dog at 0.5 mg/kg, iv administered as single dose measured up to 24 hrs post dose by LC-MS/MS analysis. It is filed as ADME, organism-based, Canis lupus familiaris. The settings on record: in vivo.
The nature of series [10]: Half life in CD1 mouse at 1 mg/kg, iv administered as bolus dose or 1 mg/kg, po administered as single dose measured up to 24 hrs post dose by LC-MS/MS analysis. It is filed as ADME, organism-based. The settings on record: in vivo.
Series [11] is described as follows: Cmax in Sprague-Dawley rat at 3 mg/kg, po administered as single dose measured up to 24 hrs post dose by LC-MS/MS analysis. The series is classed as ADME, organism-based. More on the design: dose 3 mg/kg, route oral. Particulars: in vivo.
Series [12] can be described thus: Half life in Beagle dog at 0.5 mg/kg, iv administered as single dose measured up to 24 hrs post dose by LC-MS/MS analysis. The settings on record: in vivo. The series is classed as ADME, organism-based, Canis lupus familiaris.
The nature of series [13]: Stability in rat liver microsomes assessed as parent compound remaining at 1 to 3 uM incubated for 20 mins in presence NADPH measured up to 90 mins by LC/MS/MS analysis. It is filed as ADME, microsome. The settings on record: liver microsomes, read-out: Stability. The essentials: as §1
A short description of series [14]: Volume of distribution at steady state in CD1 mouse at 1 mg/kg, iv via bolus dose or 1 mg/kg, po administered as single dose measured up to 24 hrs post dose by LC-MS/MS analysis. It is filed as ADME, organism-based. Particulars: in vivo, read-out: Vdss.
Series [15] can be described thus: Half life in Sprague-Dawley rat at 1 mg/kg, iv administered as single dose measured up to 24 hrs post dose by LC-MS/MS analysis. The settings on record: in vivo. It is filed as ADME, organism-based.
Series [16] is described as follows: Clearance in CD1 mouse at 1 mg/kg, iv administered as bolus dose or 1 mg/kg, po administered as single dose measured up to 24 hrs post dose by LC-MS/MS analysis. The series is classed as ADME, organism-based. The settings on record: in vivo.
Series [17] is described as follows: Volume of distribution at steady state in Sprague-Dawley rat at 1 mg/kg, iv administered as single dose measured up to 24 hrs post dose by LC-MS/MS analysis. The series is classed as ADME, organism-based. Particulars: in vivo, read-out: Vdss.
Series [18] is described as follows: Tmax in Sprague-Dawley rat at 3 mg/kg, po administered as single dose measured up to 24 hrs post dose by LC-MS/MS analysis. The series is classed as ADME, organism-based. The settings on record: in vivo.
Series [19] in a line: Volume of distribution at steady state in cynomolgus monkey at 0.5 mg/kg, iv administered as single dose measured up to 24 hrs post dose by LC-MS/MS analysis. The series is classed as ADME, organism-based, Macaca fascicularis. Particulars: in vivo, read-out: Vdss.
Series [20] can be described thus: Volume of distribution at steady state in Beagle dog at 0.5 mg/kg, iv administered as single dose measured up to 24 hrs post dose by LC-MS/MS analysis. The series is classed as ADME, organism-based, Canis lupus familiaris. The settings on record: in vivo, read-out: Vdss.
Series [21] in a line: Oral bioavailability in Sprague-Dawley rat at 3 mg/kg administered via gavage as single dose measured up to 24 hrs post dose by LC-MS/MS analysis. The series is classed as ADME, organism-based. The settings on record: in vivo.
The subject of series [22] is Mus musculus. Description: Antidiabetic activity in C57BL/6J mouse assessed as glucose lowering effect at 1 mg/kg, po administered 1 hr prior to glucose challenge measured after 120 mins by IPGTT. It is filed as functional, organism-based.

Structures are written as SMILES. The source made the active and inactive calls. No cut-off for these calls is given here.

T1 sequence (O14842 whole entry): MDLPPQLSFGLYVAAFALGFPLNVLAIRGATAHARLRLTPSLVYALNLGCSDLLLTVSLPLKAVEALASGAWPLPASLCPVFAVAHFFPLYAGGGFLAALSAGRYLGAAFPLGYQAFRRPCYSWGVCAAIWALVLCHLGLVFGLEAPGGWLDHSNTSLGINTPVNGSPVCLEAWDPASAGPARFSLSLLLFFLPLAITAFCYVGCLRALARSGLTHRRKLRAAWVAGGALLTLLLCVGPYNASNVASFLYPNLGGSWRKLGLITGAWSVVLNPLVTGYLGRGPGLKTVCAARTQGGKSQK

Consider `COc1ccc(F)c(N2CC[C@H](COc3ccc(N4C[C@H](C(F)(F)F)C[C@@H]4CC(=O)O)cc3)C2)c1`, for which the outcome in series [1] was Active.
Turning to `COc1cc(N2CC[C@@H](Oc3ccc(N4N=C(C(F)(F)F)[C@@H](C)[C@@H]4CC(=O)O)cc3)[C@H](F)C2)c(Cl)cn1`, the EC50 in [2] worked out at 180 nM.
Consider `COc1ccc(F)c(N2CCC(Oc3ccc(N4CCC[C@@H]4CC(=O)O)cc3)CC2)c1`, for which the EC50 in series [2] lay in the range of 1200 to 2600 nM. Also, in series [1], the outcome was Active.
Regarding `CCOc1ccc(F)c(N2CC[C@@H](Oc3ccc(N4N=C(C(F)(F)F)[C@@H](C)[C@@H]4CC(=O)O)cc3)[C@H](F)C2)c1`, the half-life in series [3] is 1.58 h; in series [5], 0.617 h; in series [7] it was 9.4 h; in series [10], 3.3 h; in series [12], 7.3 h; in series [15] it was 3.4 h. The clearance in [4] turned out to be 4 mL/min/kg; in series [8] it was 5 mL/min/kg; in [9], 2.6 mL/min/kg; in [16], 1.6 mL/min/kg. The remaining at 20 min, up to 3 µM in [6] is 93%; in series [13] it was 79%. In series [11], this compound showed a Cmax of 3.2 µM. Besides, the EC50 in series [2] worked out at 150 nM. In addition, the Vd worked out at 0.7 L/kg in series [14], 0.8 L/kg in [17], 2.2 L/kg in series [19] and 0.6 L/kg in series [20]. In series [18], the Tmax was determined as 1.7 h. The compound also gave a bioavailability in [21] of 89%.
Turning to `COc1ccc(Cl)c(N2CCC(Oc3ccc(N4N=C(C(F)(F)F)[C@@H](C)[C@@H]4CC(=O)O)cc3)CC2)c1`, the EC50 in [2] stood at 100 nM.
Consider `COc1ccc(F)c(N2CCC(Cc3ccc(N4C[C@H](C(F)(F)F)C[C@@H]4CC(=O)O)cc3)CC2)c1`, for which the result in [1] was Active.
On to `C[C@@H]1C(C(F)(F)F)=NN(c2ccc(OC3CCN(c4ccc(F)cc4)CC3)cc2)[C@H]1CC(=O)O`, for which the EC50 in series [2] was in the range of 2550 to 2730 nM.
Take `COc1ccc(F)c(-c2ccc(Cc3ccc(N4C[C@H](C(F)(F)F)C[C@@H]4CC(=O)O)cc3)c(C)c2)c1`: the result in series [22] was Active.
Regarding `COc1ccc(F)c(N2CC[C@@H](Oc3ccc(N4N=C(C(F)(F)F)[C@@H](C)[C@@H]4CC(=O)O)cc3)[C@H](F)C2)c1`, in series [2], the 50% effective concentration (EC50) stood at 70 nM.
On the same count and under the same terms, under `COc1ccc(C#N)c(N2CCC(Oc3ccc(N4N=C(C(F)(F)F)[C@@H](C)[C@@H]4CC(=O)O)cc3)CC2)c1` stands 680 nM; under `CCc1ccc(F)c(N2CCC(Oc3ccc(N4N=C(C(F)(F)F)[C@@H](C)[C@@H]4CC(=O)O)cc3)CC2)c1`, 450 to 720 nM.

The values above are taken from ChEMBL document CHEMBL4020824, “Discovery of Potent and Orally Bioavailable Dihydropyrazole GPR40 Agonists” (J Med Chem, 2018).
